Laboratory results: ChEMBL document CHEMBL1128718, “2-Substituted penems with amino acid-related side chains: synthesis and antibacterial activity of a new series of beta-lactam antibiotics” (1995)
Converted amounts (≈) assume the structure as drawn.

Experiments:
Type in all cases: functional
Staphylococcus aureus [1] = test: In vitro antibacterial activity against Sa(II) Staphylococcus aureus ATCC 25923
How it was run: (§1)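 Panel of standard ATCC strains plus modified strains: methicillin-resistant, hyperpermeable, β-lactamase-producing (TEM1, TEM2, SHV) and β-lactamase-lacking. MIC determined in Mueller Hinton 2 medium, inoculum 10⁴ cells/mL, incubated 24 h at 37 °C.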

Enterococcus faecalis [2] = test: In Vitro antibacterial activity against (Ef) Enterococcus faecalis ATCC 29212; how it was run: as §1
Escherichia coli [3] = test: In Vitro antibacterial activity against (Ec TEM1) Escherichia coli […] strain; how it was run: as §1
Staphylococcus aureus [4] = test: In vitro antibacterial activity against Sa(I) Staphylococcus aureus ATCC 29213
How it was run: (§2)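 MIC was determined in Mueller Hinton 2 medium with an inoculum of 10⁴ cells/mL and incubation for 24 h at 37 °C. Strains: Sa(I) is S. aureus ATCC 29213; Sa MR(I) is a heterogeneous methicillin-resistant S. aureus; Sa MR(II) is a homogeneous methicillin-resistant S. aureus.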

Escherichia coli [5] = test: In Vitro antibacterial activity against (Ec DC2) hyperpermeable Escherichia coli strain; how it was run: as §1
Pseudomonas aeruginosa [6] = test: In Vitro antibacterial activity against(Pa) Pseudomonas aeruginosa ATCC 27853; how it was run: as §1
Escherichia coli [7] = test: In Vitro antibacterial activity against (Ec L) Escherichia coli […] strain; how it was run: as §1
Staphylococcus aureus [8] = test: In vitro antibacterial activity against Sa MR(I) heterogeneous methicillin resistant Staphylococcus aureus; how it was run: as §2
Staphylococcus aureus [9] = test: In vitro antibacterial activity against Sa MR(II) homogeneous methicillin resistant Staphylococcus aureus; how it was run: as §2
Escherichia coli [10] = test: In Vitro antibacterial activity against (Ec SHV) Escherichia coli […] strain; how it was run: as §1
Pseudomonas aeruginosa [11] = test: In Vitro antibacterial activity against (Pa) hyperpermeable Pseudomonas aeruginosa […] strain; how it was run: as §1
Escherichia coli [12] = test: In Vitro antibacterial activity against (Ec TEM2) Escherichia coli […] strain; how it was run: as §1
Escherichia coli [13] = test: In Vitro antibacterial activity against (Ec) Escherichia coli ATCC 25922; how it was run: as §1
Pseudomonas aeruginosa [14] = test: In Vitro antibacterial activity against (Pa G242) hyperpermeable Pseudomonas aeruginosa strain; how it was run: as §1
Enterococcus faecalis [15] = test: In vitro Anti Bacterial Activity (MIC90) against 90% of tested clinical Isolates of Enterococcus faecalis(47)
How it was run: (§3)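 Aerobic clinical isolates; MICs in Mueller Hinton 2 medium, inoculum 10⁴ cells/mL, incubated 24 h at 37 °C; MIC90 taken across isolates of each species.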

Streptococcus pyogenes = test: In vitro Anti Bacterial Activity (MIC90) against 90% of tested clinical Isolates of Streptococcus pyogenes(31)
Staphylococcus aureus [16] = test: In vitro Anti Bacterial Activity (MIC90) against 90% of tested clinical Isolates of Staphylococcus aureus MV (20)
[17] = test system: Staphylococcus epidermidis; test: In vitro Anti Bacterial Activity (MIC90) against 90% of tested clinical Isolates of S. epidermidis(13); how it was run: as §3
Haemophilus influenzae = test: In vitro Anti Bacterial Activity (MIC90) against 90% of tested clinical Isolates of Haemophilus Influenzae(21)
How it was run: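 MIC90 over clinical isolates; MICs in Haemophilus Test Medium Base with Haemophilus Test Medium Supplement, inoculum 10⁴ cells/mL, 24–48 h at 37 °C.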

Bacteroides fragilis = test: In vitro Anti Bacterial Activity (MIC90) against 90% of tested clinical Isolates of Bacteroides fragilis(15)
How it was run: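 MIC90 over clinical anaerobe isolates; MICs in Wilkins-Chalgren agar, inoculum 10⁵ cells/mL, 24–48 h at 37 °C.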

Klebsiella pneumoniae = test: In Vitro Anti Bacterial Activity (MIC90) against 90% of tested clinical Isolates of Klebsiella pneumoniae(20)
How it was run: (§4)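 Over 500 clinical isolates tested in total; the line gives the isolate count. MIC90 for aerobes by dilution in Mueller Hinton 2 medium, inoculum 10⁴ cells/mL, incubated 24 h at 37 °C.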

Listeria monocytogenes = test: In vitro Anti Bacterial Activity (MIC90) against 90% of tested clinical Isolates of Listeria monocytogenes (20)
Clostridium perfringens = test: In vitro Anti Bacterial Activity (MIC90) against 90% of tested clinical Isolates of Clostridium perfringens(27)
How it was run: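 MIC90 over clinical isolates of this anaerobic species, taken from the MIC distribution. Anaerobes were tested on Wilkins-Chalgren agar with an inoculum of 10⁵ cells/mL and incubated 24–48 h at 37 °C.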

Yersinia sp. = test: In Vitro Anti Bacterial Activity (MIC90) against 90% of tested clinical Isolates of Yersinia species(20); conditions: Yersinia sp. (in: enterobacteria)
Staphylococcus aureus [18] = test: In vitro Anti Bacterial Activity (MIC90) against 90% of tested clinical Isolates of Staphylococcus aureus MS (6); how it was run: as §3
Enterococcus faecium = test: In vitro Anti Bacterial Activity (MIC90) against 90% of tested clinical Isolates of Enterococcus faecium(47); how it was run: as §3
Streptococcus pneumoniae = test: In Vitro Anti Bacterial Activity (MIC90) against 90% of tested clinical Isolates of Streptococcus pneumoniae (23)
Streptococcus agalactiae = test: In vitro Anti Bacterial Activity (MIC90) against 90% of tested clinical Isolates of Streptococcus agalactiaeB(21)
Aeromonas = test: In vitro 90% of tested clinical Isolates of Aeromonas species(21); how it was run: as §4
Moraxella catarrhalis = test: In vitro Anti Bacterial Activity (MIC90) against 90% of tested clinical Isolates of Branhamella catarrhalis(27)

C[C@@H](O)[C@H]1C(=O)N2C(C(=O)O)=C(CSC(=S)N(C)CC(N)=O)S[C@H]12
MIC (Staphylococcus aureus [1]): 0.12 µg/mL (≈ 0.307 µM)
MIC (Enterococcus faecalis [2]): 8 µg/mL (≈ 20.4 µM)
MIC (Escherichia coli [3]): 8 µg/mL (≈ 20.4 µM)
MIC (Staphylococcus aureus [4]): 0.12 µg/mL (≈ 0.307 µM)
MIC (Escherichia coli [5]): 0.5 µg/mL (≈ 1.28 µM)
MIC (Pseudomonas aeruginosa [6]): > 64 µg/mL
MIC (Escherichia coli [7]): 16 µg/mL (≈ 40.9 µM)
MIC (Staphylococcus aureus [8]): 0.03 µg/mL (≈ 0.0766 µM)
MIC (Staphylococcus aureus [9]): 2 µg/mL (≈ 5.11 µM)
MIC (Escherichia coli [10]): 16 µg/mL (≈ 40.9 µM)
MIC (Pseudomonas aeruginosa [11]): 4 µg/mL (≈ 10.2 µM)
MIC (Escherichia coli [12]): 8 µg/mL (≈ 20.4 µM)
MIC (Escherichia coli [13]): 8 µg/mL (≈ 20.4 µM)
MIC (Pseudomonas aeruginosa [14]): 8 µg/mL (≈ 20.4 µM)

CC1(C)S[C@@H]2[C@H](NC(=O)[C@H](N)c3ccc(O)cc3)C(=O)N2[C@H]1C(=O)O [AMOXICILLIN]
MIC90 (Enterococcus faecalis [15]): 0.5 µg/mL (≈ 1.37 µM)
MIC90 (Streptococcus pyogenes): 0.015 µg/mL (≈ 0.041 µM)
MIC90 (Staphylococcus aureus [16]): 32 µg/mL (≈ 87.6 µM)
MIC90 [17]: 4 µg/mL (≈ 10.9 µM)
MIC90 (Haemophilus influenzae): 1 µg/mL (≈ 2.74 µM)
MIC90 (Bacteroides fragilis): 32 µg/mL (≈ 87.6 µM)
MIC90 (Klebsiella pneumoniae): > 64 µg/mL
MIC90 (Listeria monocytogenes): 0.5 µg/mL (≈ 1.37 µM)
MIC90 (Clostridium perfringens): 0.06 µg/mL (≈ 0.164 µM)
MIC90 (Yersinia sp.): > 64 µg/mL
MIC90 (Staphylococcus aureus [18]): 1 µg/mL (≈ 2.74 µM)
MIC90 (Enterococcus faecium): 32 µg/mL (≈ 87.6 µM)
MIC90 (Streptococcus pneumoniae): 0.015 µg/mL (≈ 0.041 µM)
MIC90 (Streptococcus agalactiae): 0.06 µg/mL (≈ 0.164 µM)
MIC90 (Aeromonas): > 32 µg/mL
MIC90 (Moraxella catarrhalis): 2 µg/mL (≈ 5.47 µM)
